High-throughput results: PubChem BioAssay, Broad Institute
Only some compounds are listed: those with a hit (about 5.9% of all), similar ones and a draw of the others.
Pf Dd2 growth: P. falciparum Dd2 growth inhibitors, primary screen, SYBR Green fluorescence, single dose replicates. 72 h; hits give low values. activity change, % at 10 µM. 2.3% of 94,000 active; in the data active means activity change below about -80%
GASC1 inh: inhibitors of GASC-1 (KDM4C) histone demethylase, primary screen, biochemical, single concentration HTS; Lysine-specific demethylase 4C (Homo sapiens), Q9H3R0; inhibition, % at 12.5 µM; 0.15% of 96,000 active; GST-KDM4C 2-372, H3K9me3 peptide, LANCE TR-FRET;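 active means mean replicate inhibition above about 25%, with at least 55% of replicates also reaching it, limit read from the data, passing the limit was not always enough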
Target sequence (Q9H3R0 2-372 limits assumed): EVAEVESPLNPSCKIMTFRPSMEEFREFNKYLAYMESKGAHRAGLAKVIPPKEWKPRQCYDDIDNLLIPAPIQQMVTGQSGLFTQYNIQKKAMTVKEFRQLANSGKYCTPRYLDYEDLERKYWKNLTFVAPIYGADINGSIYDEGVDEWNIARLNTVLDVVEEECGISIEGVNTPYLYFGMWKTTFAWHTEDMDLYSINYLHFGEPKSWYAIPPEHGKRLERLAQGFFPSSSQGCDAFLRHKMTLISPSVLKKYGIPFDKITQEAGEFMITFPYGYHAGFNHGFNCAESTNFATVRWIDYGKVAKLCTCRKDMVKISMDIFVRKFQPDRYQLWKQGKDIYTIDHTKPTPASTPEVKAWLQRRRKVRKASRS
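Material: GST-tagged GASC-1 (JMJD2C) catalytic fragment, aa 2-372 / Quantity: enzyme final amount 10 nM / Medium: HEPES buffer, pH 7.5, plus ascorbate / Doses: one test concentration per compound / Incubation: 30 min reaction, 60 min detection, RT / Measured by: LANCE TR-FRET / Read-out: inhibition from TR-FRET ratio decrease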
T cruzi growth: T. cruzi intracellular proliferation inhibitors, primary screen, cell-based, beta-gal Tulahuen parasites, NIH3T3 host, luminescence; T. cruzi beta-gal in NIH3T3, GalScreen luminescence, 90 h; inhibition, % at 8.34 µM; 5.9% of 77,000 active; AID 624255, 2012;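 active means mean inhibition above about 93%, with at least 55% of replicates each passing it, limit read from the data, passing the limit was not always enough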
IDH1 mut inh: inhibitors of IDH1 R132H reductase, primary screen, biochemical, plate reader, single point; inhibition, % at 10 µM; diaphorase/resazurin fluorescence, 60 min; 0.18% of 70,000 active; in the data active means inhibition above about 34%
Hits are given with their value; . = inactive; / = not tested or not shown; ! = not active in a repeat.

SMILES	Pf Dd2 growth	GASC1 inh	T cruzi growth	IDH1 mut inh
CCCC#Cc1ccc2c(c1)O[C@H](CN(C)C)[C@@H](C)CN([C@@H](C)CO)S2(=O)=O	.	.	.	.
Cc1ccccc1S(=O)(=O)N1[C@H](C#N)[C@H](c2ccc(C#CC3CCCC3)cc2)[C@@H]1CO	-90	.	/	/
COc1ccc(NC(=O)Nc2cccc3c2O[C@H](CN(C)Cc2ccc(-c4ccccc4)cc2)[C@@H](C)CN([C@@H](C)CO)C3=O)cc1	-86.2	.	/	.
C[C@@H]1CN([C@H](C)CO)C(=O)c2c(c3ccccc3n2C)-c2ccccc2CO[C@@H]1CN(C)Cc1ccc(Cl)c(Cl)c1	-85	.	/	/
C[C@@H]1CN([C@H](C)CO)C(=O)c2c(c3ccccc3n2C)-c2ccccc2CO[C@H]1CN(C)S(=O)(=O)c1ccc(Cl)cc1	-84.1	.	.	.
C[C@H](CO)N1C[C@H](C)[C@H](CN(C)C(=O)Nc2ccc(F)cc2)Oc2ncc(-c3cccc(C(F)(F)F)c3)cc2C1=O	.	.	109	.
CCCC#Cc1cnc2c(c1)C(=O)N([C@@H](C)CO)C[C@@H](C)[C@H](CN(C)C(=O)Nc1cc(F)ccc1F)O2	-83	.	/	.
Fc1cccc(-c2ccc(C3[C@@H]4CN(Cc5cccnc5)C[C@H]3N4)cc2)c1 (stereo not given in full)	-90!	.	/	/
COc1ccccc1NC(=O)CSc1nc(O)cc(=O)n1-c1ccccc1	/	/	/	.
C[C@H]1CCCCO[C@H](CN(C)S(=O)(=O)c2ccc(Cl)cc2)[C@@H](C)CN([C@@H](C)CO)C(=O)c2cc(NC(=O)c3ccncc3)ccc2O1	.	.	.	.
COc1ccc2c3c([nH]c2c1)[C@@H](CO)N(C(=O)Nc1ccc(F)cc1)CC31CCN(S(=O)(=O)c2ccc(C)cc2)CC1	.	.	/	/
COC(=O)c1ccccc1NC(=O)C1=C(C)NC(=S)NC1c1cc(Cl)cc(OC)c1OC(C)C (stereo not given)	/	/	/	.
COc1ccc2c3c(n(C)c2c1)[C@@H](CO)N(C(=O)c1ccccc1)CC31CCN(C(=O)c2ccccc2)CC1	-87.0	.	/	/
COc1ccc(NC(=O)Nc2cccc3c2O[C@H](CN(C)Cc2ccc(-c4ccccc4)cc2)[C@H](C)CN([C@@H](C)CO)C3=O)cc1	.	.	.	/
COc1ccc(NC(=O)Nc2cccc3c2O[C@H](CN(C)Cc2ccc(C(=O)Nc4ccccc4N)cc2)[C@H](C)CN([C@@H](C)CO)C3=O)cc1	-93.5	.	/	/
O=C(CSc1nc2cc3ccccc3cc2[nH]1)Nc1ccccc1Cl	/	/	/	.
O=C(C1CCCC1)N1CC[C@H]2[C@H](CO)Nc3ccc(C#Cc4ccc(F)cc4)cc3[C@H]21	.	/	/	/
C[C@@H]1CN([C@H](C)CO)C(=O)c2cc(NC(=O)Cc3ccccc3)ccc2O[C@@H](C)CCCCO[C@@H]1CN(C)S(=O)(=O)c1ccc(F)cc1	-88.8	.	.	.
N#C[C@@H]1[C@@H](c2ccc(C#CC3CCCCC3)cc2)[C@H](CO)N1C(=O)Nc1ccc(F)cc1	-86	.	/	/
CN1C(=O)c2cc(NC(=O)c3cnccn3)ccc2OC[C@H]2O[C@@H](CC(=O)N[C@@H]3CCN(Cc4ccccc4)C3)CC[C@@H]21	.	.	/	/
O=C(O)C1OC(c2cccc(Cl)c2)=NC12CC2 (stereo not given)	/	/	/	.
CC1(C)CC2/C(CO)=C\C=C[C@@](C)(O)CC[C@]21O (stereo not given in full)	/	/	/	.
COc1ccc2nc(SCC(=O)NC3CCCC3)[nH]c2c1	/	/	/	.
COc1ccc(S(=O)(=O)Nc2ccc3c(c2)C(=O)N([C@@H](C)CO)C[C@H](C)[C@@H](CN(C)C(=O)C2CCCCC2)OCCCC[C@@H](C)O3)cc1	-92	.	.	.
C[C@@H]1CN([C@@H](C)CO)C(=O)c2c(c3ccccc3n2C)-c2ccccc2CO[C@@H]1CN(C)Cc1cccc2c1OCCCO2	-85	.	/	/
CO[C@@H]1CN(C)C(=O)c2ccc(NC(=O)C3CC3)cc2OC[C@@H](C)N(Cc2ccccc2)C[C@H]1C	-80	.	.	.
